Compound activity deposited in PubChem BioAssay by several laboratories.
GPR7 antag – blocks human GPR7 receptor signaling. GPR7-expressing cells, fluorescence antagonist assay. inhibition, % at 4.4 µM. 1.1% of 290,000 active; in the data active = inhibition above about 16%, passing the limit was not always enough;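 note: cells stimulated with the agonist NPW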
Target sequence (P48145 whole entry, looked up): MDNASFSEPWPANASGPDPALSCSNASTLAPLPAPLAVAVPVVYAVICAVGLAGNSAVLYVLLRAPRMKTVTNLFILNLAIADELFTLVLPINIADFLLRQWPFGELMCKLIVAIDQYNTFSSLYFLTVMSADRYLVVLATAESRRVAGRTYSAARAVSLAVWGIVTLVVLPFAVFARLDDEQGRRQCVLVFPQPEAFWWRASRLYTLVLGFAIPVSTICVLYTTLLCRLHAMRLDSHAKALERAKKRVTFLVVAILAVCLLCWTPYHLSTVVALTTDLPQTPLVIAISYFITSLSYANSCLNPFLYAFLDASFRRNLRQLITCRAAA
TRPN1 ag – activates the zebrafish TRPN1 channel; AID 1424; activation, % at 3 µM; HEK293 zebrafish TRPN1-YFP, Fluo-8 calcium fluorescence; 100% = response to 87 µM carbachol; 0.18% of 220,000 active;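 active = activation above its plate's cutoff, the mean activation of test wells on that plate plus 3 SD, cut at about 19% in these data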
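System: zebrafish TRPN1-YFP in HEK293 cells / Dosing: 3 µM single point / Timing: dye loading 1 h at 37 °C, then 30 min room temperature / Signal: Fluo-8 calcium fluorescence, excitation 470-495 nm, emission 515-575 nm / Read-out basis: percent activation from peak over basal fluorescence ratio, control-normalized / Control set: high carbachol 87 µM, low DMSO alone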
TRPML3 agonist – agonists of human TRPML3 channel. Q8TDD5. HEK293 TRPML3-YFP, Fluo-8 calcium fluorescence; 100% = the carbachol control signal. activation, % at 3 µM. 0.29% of 220,000 active;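 active = activation above its plate's cutoff, the mean activation of the plate's test wells plus 3 SD, cut at about 12% in these data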
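Material: TRPML3-YFP stable HEK293 cells | Dosing: One concentration, 3 µM nominal, 0.3% DMSO | Timing: 125 s total fluorescence read per well | Technique: Fluo-8 calcium dye fluorescence, ex 470-495, em 515-575 nm | Measure: Percent activation from peak-to-basal fluorescence ratio, scaled between DMSO and carbachol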
LANA-H2A inh – blocks KSHV LANA binding to histone H2A/H2B. inhibition, % (concentration not given with the values). AID 2629. cell-free LANA-H2A/H2B peptide, fluorescence polarization. Q9QR71. 0.6% of 320,000 active; in the data active = inhibition mostly above about 10%, no sharp cut-off; inactive = mostly below about 6.7%
TAAR1 agonist – agonists of human TAAR1. Q96RJ0. CHO RD-HGA16 TAAR1, Fluo-8 calcium fluorescence; vehicle wells 0%, saturating PEA agonist 100%. activation, % at 3 µM. 0.99% of 360,000 active. AID 624467;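 active = activation above the mean activation of all test compounds in the run plus 3 SD, cut at about 38% in these data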
Target sequence (Q96RJ0 whole entry, looked up): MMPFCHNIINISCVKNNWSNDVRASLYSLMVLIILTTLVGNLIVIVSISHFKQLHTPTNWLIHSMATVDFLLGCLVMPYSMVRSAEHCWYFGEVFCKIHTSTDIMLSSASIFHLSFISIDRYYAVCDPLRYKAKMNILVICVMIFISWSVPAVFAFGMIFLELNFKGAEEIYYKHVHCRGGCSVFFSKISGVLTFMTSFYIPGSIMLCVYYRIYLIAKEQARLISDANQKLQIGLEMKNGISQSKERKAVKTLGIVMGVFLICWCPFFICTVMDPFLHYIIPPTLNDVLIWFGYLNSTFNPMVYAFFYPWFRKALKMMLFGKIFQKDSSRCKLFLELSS
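System: CHO-derived RD-HGA16 cells with stable Gα16 and human TAAR1. Times: 17-24 h plating, Fluo-8 75 min 37 °C, 30 min RT. Measured by: calcium-sensitive Fluo-8 signal, excitation 470-495, emission 515-575 nm. Read-out basis: % activation relative to PEA EC100 response. Control set: DMSO and PEA EC100. Repeats: no replicates (n 1).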
TAAR1 antag – human TAAR1 antagonism. inhibition, % at 3 µM. Q96RJ0. 1.5% of 360,000 active. CHO RD-HGA16 TAAR1, Fluo-8 calcium fluorescence, antagonist;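 active = inhibition above a per-plate cutoff, the mean inhibition of test compounds on that plate plus 3 SD, cut at about 49% in these data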
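test system = CHO RD-HGA16 cells bearing hTAAR1 | replication = singlicate | controls = DMSO-only wells and EC80 β-PEA-stimulated wells | reagent = EC80 β-phenethylamine stimulus | read-out basis = percent inhibition of PEA-evoked calcium signal, max/basal emission ratio | schedule = seeding 17-24 h prior, 75-min 37 °C, 30-min RT dye loading | signal = kinetic Fluo-8 calcium fluorescence measurement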
Hits are given with their value; . = inactive; / = no result shown; + = active, no number; ! = not confirmed by another sample. The list is not random: actives were taken first. Their share in the collection is about 3.4%.

SMILES	GPR7 antag	TRPN1 ag	TRPML3 agonist	LANA-H2A inh	TAAR1 agonist	TAAR1 antag
COc1ccc(C)cc1NC(=O)c1ccccc1NS(=O)(=O)c1ccc(Cl)s1	.	22.3	14.4	.	.	.
Cn1c(=O)[nH]c(=O)c2c1nc(Br)n2CCCO	.	.	.	4.4	.	.
COc1cccc(CNC(=O)c2cccc(S(=O)(=O)N3CCN(c4ccc(F)cc4)CC3)c2)c1	/	/	/	22	.	.
Cc1c(C(=O)N2CCc3ccccc3C2)oc2ccc(S(=O)(=O)N3CCCCCC3)cc12	.	.	.	.	42	.
O=C1[C@H](Cc2ccccc2)NCCCC[C@@H](c2ccc(Cl)cc2)N1Cc1ccc(Cl)cc1	/	/	/	/	41.1	.
COc1ccc(CN(CCC(c2ccc(F)cc2)C2CCOC(C)(C)C2)C(=O)c2ccco2)cc1 (stereo not given)	.	.	.	.	.	63.8
Cc1ccc(C)c(NS(=O)(=O)c2cc(C(N)=O)ccc2C)c1	14.4	.	.	.	.	.
COc1cc(-c2cc(C(=O)N3CCCCCC3)c3ccccc3n2)cc(OC)c1OC	/	/	/	/	.	.
OCC1OC(C(N=Nc2ccccc2)=NNc2ccccc2)C(O)C1O (stereo not given)	/	/	/	/	.	.
CC(CC(=O)Nc1ccc2c(c1)c(=O)n(C)n2-c1cccs1)c1ccccc1 (stereo not given)	/	/	/	/	.	.
CC1=C(C(N)=O)C(c2cccs2)n2ncnc2N1 (stereo not given)	.	.	.	.	.	.
C=CC[n+]1ccc(/C=C2\C=Cc3cc(C)ccc3N2CC)c2ccccc21	26	.	.	/	/	/
C#CCNc1cccc2c1S(=O)(=O)N[C@H](C)CO2	/	/	/	/	.	.
Cc1cc(NC(=O)c2cccs2)ncc1NC(=O)C(C)(C)C	.	/	/	.	.	.
CCCc1cc(=O)[nH]c(SCC(=O)N2CCCCCC2)n1	/	/	/	.	.	.
CCOc1c(C)cnc2c1c(=O)n(Cc1ccc(Cl)cc1)c(=O)n2C	.	/	/	17	.	.
C=CCO[C@H]1CN(C(=O)OC)[C@@H]2C[C@H]1Oc1ccccc12	/	/	/	/	.	.
CC[C@H](NC(=O)[C@@H](Cc1ccccc1)NC(=O)[C@H]1O[C@@H](n2cnc3c(=O)[nH]c(N)nc32)[C@H](O)[C@@H]1O)c1ccccc1	/	/	/	/	.	.
CC(NC(=O)Nc1nnc(C(F)(F)F)s1)(C(F)(F)F)C(F)(F)F	.	26	21	.	.	.
CCc1ccc([C@@H]2C[C@H]3[C@@H](CN2S(=O)(=O)c2ccc(C)cc2)C(=O)C[C@@H](c2ccc(C)cc2)N3S(=O)(=O)c2ccc(C)cc2)cc1	/	/	/	/	.	.
CO[C@H]1C=CO[C@@]2(C)Oc3c(C)c(O)c4c(O)c(c(C=NN5CCN(C)CC5)c(O)c4c3C2=O)NC(=O)C(C)=CC=C[C@H](C)[C@H](O)[C@@H](C)[C@@H](O)[C@@H](C)[C@H](OC(C)=O)[C@@H]1C	.	.	.	48.8!	.	.
CCOc1ncccc1C(=O)NCc1ccccc1F	.	.	.	.	.	.
COC(=O)C1=C(C)N(Cc2ccccc2C(F)(F)F)C(=NCc2ccccc2)NC1c1cccc(F)c1 (stereo not given)	/	/	/	/	.	.
CC(C)N1CCN(C(=O)c2ccc([N+](=O)[O-])cc2)CC1	/	/	/	.	.	.
CN1C(=O)c2cccc3c(Cl)ccc(c23)C1=O	.	.	.	.	.	.
SMILES	GPR7 antag	TRPN1 ag	TRPML3 agonist	LANA-H2A inh	TAAR1 agonist	TAAR1 antag
CN(C)CCNC(=O)C(=O)Nc1cc2c3c(c1)CCC(=O)N3CCC2	.	/	/	.	.	.
Cc1ccc([C@H]2C(C(=O)O)=CC[C@@H](c3ccc(C)cc3)N2S(=O)(=O)c2ccc(C)cc2)cc1	/	/	/	+	.	.
O=C(NCC1CCCCC1)c1ccccc1[N+](=O)[O-]	.	/	/	.	.	.
Cc1ccc(S(=O)(=O)NC(CCCNC(=O)OCc2ccccc2)C(=O)O)cc1 (stereo not given)	/	/	/	/	.	.
CCNC(=O)OC[C@H]1O[C@H](C#Cc2ccc(C(C)(C)C)cc2)C=C[C@H]1OC(C)=O	/	/	/	/	.	.
COCCN(CC(=O)Nc1cccc(C)c1C)C(=O)c1oc2c(Cl)cccc2c1C	/	/	/	.	.	.
O=C(Cc1ccccc1)NCC1CCCO1 (stereo not given)	.	.	.	.	.	.
COC(=O)c1cc(S(=O)(=O)N(Cc2ccccc2)C(C)(C)C)c[nH]1	.	/	/	.	.	.
COc1ccccc1NS(=O)(=O)c1cc(NC(=O)c2ccc(Cl)nc2)ccc1Cl	.	.	.	/	.	56
CCOC(=O)c1oc2cc(O)cc(C)c2c(=O)c1-c1cscn1	.	.	.	26	.	.
COc1cc(/C=C/C(=O)c2ccc(C)c([N+](=O)[O-])c2)cc(OC)c1O	.	.	.	.	45	.
COc1cc(OC)cc(-c2cc3ccccc3c(=O)o2)c1	/	/	/	70	.	.
Oc1ccc(Cl)cc1Nc1nc(NCC2CCCO2)c2ccccc2n1 (stereo not given)	/	/	/	.	.	57
COc1ccc(Nc2c(-c3ccco3)nc3cccc(C)n23)cc1	.	.	.	.	39.4	.
CCOC(=O)c1cccc(NC(=O)CCS(=O)(=O)c2cccs2)c1	.	.	.	.	.	.
CCOC(=O)C1=CCN(S(=O)(=O)c2ccc(Br)cc2)C1c1cccc(F)c1 (stereo not given)	/	/	/	/	.	.
CCOC(=O)c1ccc(-n2nc(C)cc2C)cc1	.	.	.	.	.	.
CN1OC[C@@H]2CN(C(=O)c3ccc([N+](=O)[O-])cc3)[C@H](c3ccccc3Br)C[C@@H]21	/	/	/	/	.	.
COCCCNc1ccn2nc(-c3ccc(OCc4ccccc4)cc3)cc2n1	/	/	/	/	.	56
CC(=O)Oc1ccccc1-c1nc(C)nc(N(C)C(C)=O)n1	.	.	.	44	.	.
CC(=O)C1=C(C)N(Cc2ccc(F)cc2)C(=S)NC1c1ccc(Br)cc1 (stereo not given)	/	/	/	/	.	.
CC(C)C(C(=O)Nc1ccncc1)c1ccc(Cl)cc1 (stereo not given)	.	/	/	.	54	.
CC(NC(=O)COC(=O)C1CCN(c2ccc(C(F)(F)F)cn2)CC1)c1ccc(F)cc1 (stereo not given)	/	/	/	17	.	.
C/C(=N/NC(=O)c1ccco1)c1cccc(NC(=O)c2ccc(C)s2)c1	20	.	.	.	.	.
O=C(CNC(=O)c1ccco1)NCc1ccc2c(c1)OCO2	/	/	/	.	.	.
SMILES	GPR7 antag	TRPN1 ag	TRPML3 agonist	LANA-H2A inh	TAAR1 agonist	TAAR1 antag
O=C(N/N=C/c1cccc(OCc2ccccc2)c1)c1ccc(Br)cc1	.	.	.	.	.	.
Cc1cc(S(=O)(=O)c2ccc(Cl)cc2)nc(S(=O)(=O)c2ccc(Cl)cc2)c1C#N	/	/	/	/	.	68.4
NC(c1csc(Nc2cc(Oc3ccccc3)ncn2)n1)C1CCCCC1 (stereo not given)	/	/	/	/	43	.
COc1cccc(CN(C)C(=O)[C@H]2O[C@@H](n3cnc4c(=O)[nH]c(N)nc43)[C@H](O)[C@@H]2O)c1	/	/	/	/	.	.
CN(Cc1nccn1C)C(=O)CC1C(=O)NCCN1Cc1ccc(F)cc1Cl (stereo not given)	.	/	/	.	.	.
O=C(Nc1nnc(C(F)(F)F)s1)c1ccc(Br)s1	.	29	19	.	.	.
